Assay results published in ChEMBL document CHEMBL2417486, “Exploring natural product chemistry and biology with multicomponent reactions. 5. Discovery of a novel tubulin-targeting scaffold derived from the rigidin family of marine alkaloids” (J Med Chem, 2013).
Values after ≈ are worked out from the molar mass of the structure shown. Active and inactive are the calls of the source. The calls are words filed in the database; no cut-off is given here.

What was measured:
[1] = biological target: T1, Tubulin beta (Homo sapiens) (UniProt P68371+Q9H4B7+Q13509+P04350+Q3ZCM7+P07437+Q13885+Q9BVA1+Q9BUF5+A6NNZ2); assay: Inhibition of [3H] radiolabelled colchicine binding to tubulin beta (unknown origin) at 5 uM by DEAE-cellulose filter method; format: protein assay
[2] = Growth inhibition of human U373 cells after 48 hrs by MTT assay; format: functional, U-373MG ATCC; conditions: U373 MG
[3] = tested on: HeLa; assay: Antimitotic activity in human HeLa cells assessed as effect on spindle length at 1 to 10 nM after 3 hrs by Hoechst 33342 staining based inverted microscopic analysis; format: functional, cell-based
Summary of the method: (§1)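 HeLa cells grown in EMEM with 10% FBS, sodium pyruvate and sodium bicarbonate; treated 3 h with compound (DMSO stock prediluted in medium) or 0.1% DMSO carrier. Fixed in methanol at -20°C for 30 min, blocked in 3% BSA/PBS 1 h, mouse anti-tubulin plus rabbit anti-pericentrin overnight at 4 °C, Alexafluor secondaries, Hoechst 33342 for DNA; epifluorescence imaging with Apotome.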

[4] = tested on: HeLa; assay: Antimitotic activity in human HeLa cells assessed as interphase microtubule organization at 1 to 10 nM after 3 hrs by Hoechst 33342 staining based inverted microscopic analysis; format: functional, cell-based; summary of the method: as §1
[5] = biological target: T1, Tubulin beta (Homo sapiens); assay: Inhibition of [3H] radiolabelled colchicine binding to tubulin beta (unknown origin) at 1 uM by DEAE-cellulose filter method; format: protein assay
[6] = tested on: A549; assay: Growth inhibition of human A549 cells after 48 hrs by MTT assay; format: functional; conditions: A549, 48 h
[7] = tested on: SK-MEL-28; assay: Growth inhibition of human SK-MEL-28 cells after 48 hrs by MTT assay; format: functional; conditions: SK-MEL-28, 48 h
[8] = Inhibition of bovine brain tubulin polymerization preincubated for 15 mins followed by GTP addition measured after 20 mins by turbidimetric analysis; parameters: species or system Bos taurus
Summary of the method: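 Bovine brain tubulin at 10 µM (1.0 mg/mL) in 0.8 M monosodium glutamate (pH 6.6 in 2 M stock) was preincubated with varying compound concentrations for 15 min at 30 °C, then cooled to 0 °C. After addition of 0.4 mM GTP, samples were warmed to 30 °C and assembly followed by turbidity at 350 nm.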

[9] = Growth inhibition of human doxorubicin-resistant MES-SA/Dx5 cells after 48 hrs by MTT assay; format: functional; conditions: MES-SA/Dx5, 48 h
Summary of the method: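 Cells seeded at 4 × 10^3 per well, grown 24 h, then treated 48 h at 0.004–100 µM from 100 or 25 mM DMSO stocks. Controls were 0.1% DMSO and phenyl arsine oxide. MTT (5 mg/mL) added for 2 h, formazan dissolved in DMSO, A490 read.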

[10] = tested on: HeLa; assay: Antimitotic activity in human HeLa cells assessed as disruption of interphase microtubule organization at 10 to 100 nM after 3 hrs by Hoechst 33342 staining based inverted microscopic analysis; format: functional, cell-based; summary of the method: as §1
[11] = tested on: MCF7; assay: Growth inhibition of human MCF7 cells after 48 hrs by MTT assay; format: functional; conditions: MCF7, 48 h
Summary of the method: (§2)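 Cells seeded at 4 × 10^3 per well, grown 24 h, then treated 48 h at 0.004–100 µM from 100 or 25 mM DMSO stocks. Controls were 0.1% DMSO and phenyl arsine oxide. MTT (5 mg/mL) added for 2 h, formazan dissolved in DMSO, A490 read. […] HeLa/MCF-7 in DMEM, MES-SA lines in RPMI-1640, all with 10% FBS.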

[12] = tested on: B16-F10; assay: Growth inhibition of mouse B16F10 cells after 48 hrs by MTT assay; format: functional; conditions: B16-F10, 48 h
[13] = tested on: HeLa; assay: Growth inhibition of human HeLa cells after 48 hrs by MTT assay; format: functional; summary of the method: as §2
[14] = tested on: HeLa; assay: Antimitotic activity in human HeLa cells assessed as mitotic microtubule organization at 1 to 10 nM after 3 hrs by Hoechst 33342 staining based inverted microscopic analysis; format: functional, cell-based; summary of the method: as §1
[15] = Growth inhibition of human MES-SA cells after 48 hrs by MTT assay; format: functional; summary of the method: as §2
[16] = Growth inhibition of human Hs683 cells after 48 hrs by MTT assay; format: functional; conditions: Hs 683, 48 h
[17] = tested on: HeLa; assay: Antimitotic activity in human HeLa cells assessed as disruption of mitotic microtubule organization at 10 to 100 nM after 3 hrs by Hoechst 33342 staining based inverted microscopic analysis; format: functional, cell-based; summary of the method: as §1
[18] = Aqueous solubility of the compound by spectrophotometric analysis; format: physicochemical
Summary of the method: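 Compound dispersed in ultrapure water at >0.5 mg/mL; supernatant centrifuged repeatedly until no pellet remained, then diluted 1:2 (solution:DMSO). Concentration read from absorbance at peak 335–336 nm against a calibration line made in 1:2 water/DMSO, and corrected for the DMSO dilution.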

[19] = Growth inhibition of human UM-SCC-10B cells after 48 hrs by MTT assay; format: functional
[20] = Growth inhibition of human UM-SCC-10A cells after 48 hrs by MTT assay; format: functional; conditions: UMSCC-10A
[21] = tested on: UMSCC22B; assay: Growth inhibition of human UM-SCC-22B cells after 48 hrs by MTT assay; format: functional
[22] = tested on: HeLa; assay: Cell cycle arrest in human HeLa cells assessed as accumulation at G2/M phase at 1 uM after 32 hrs using Vybrant Orange staining by flow cytometry relative to control; format: functional, cell-based
Summary of the method: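 HeLa cells at 70–80% confluence were seeded at 2 × 10^5 per well in DMEM/10% FBS with penicillin G and streptomycin, left to adhere overnight, then treated at 1 µM for 32 h (0.1% DMSO control). Washed, trypsinized, stained 30 min at 37 °C with 10 µM Vybrant Orange in medium, then analysed by flow cytometry for DNA content.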

[23] = Growth inhibition of human UM-SCC-22A cells after 48 hrs by MTT assay; format: functional

| SMILES | inhibition [1] [%] | GI50 [2] [nM] | Activity [3] | Activity [4] | GI50 [6] [nM] | GI50 [7] [nM] | IC50 [8] [nM] | GI50 [9] [nM] | Activity [10] | GI50 [11] [nM] | GI50 [12] [nM] | GI50 [13] [nM] | Activity [14] | GI50 [15] [nM] | GI50 [16] [nM] | Activity [17] | solubility [18] [µM] | also measured |
| --- | --- | --- | --- | --- | --- | --- | --- | --- | --- | --- | --- | --- | --- | --- | --- | --- | --- | --- |
| O=C(c1ccccc1)c1[nH]c2[nH]cnc(=O)c2c1-c1ccccc1 | 88 | < 10 | inactive | inactive | 10 | < 10 | 1200 | 70 | Active | 40 | 20 | 35 | inactive | 30 | 10 | Active | 10 (≈ 3.15 µg/mL) | inhibition [5]: 58% |
| O=C(c1ccccc1)c1[nH]c2[nH]cnc(=O)c2c1-c1cc(Br)cc(Br)c1 | 71 | 30 | inactive | inactive | 30 | 20 | 1600 | 394 | Active | 95 | 50 | 95 | inactive | 81 | 20 | Active | 40 (≈ 18.9 µg/mL) | GI50 [19]: 100 nM; GI50 [20]: 90 nM; GI50 [21]: 20 nM; Activity [22]: Active; GI50 [23]: 110 nM |
